In the library only some 3.8% were active in any assay of this set; here they are far more common.
Kir21 inh = inhibitors of mouse Kir2.1 inward-rectifier potassium channel; HEK293-Kir2.1, FluxOR thallium flux fluorescence; active compounds read low; hit rate 0.85% among 310,000; B-score at 10 µM; Inward rectifier potassium channel 2 (Mus musculus), P35561; AID 1672, 2009;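 active means fluorescence ratio B-score at or below minus 3 SD of library scores, with starting-brightness B-score within 2 SD, cut at about -4.2 in these data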;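 further: channel flux triggered by added potassium and thallium sulfate stimulus; B-score of peak minus minimum fluorescence over baseline after thallium stimulus; more negative B-score means stronger Kir2.1 block with less thallium influx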
KCNK9 inh = KCNK9 potassium channel inhibitors, primary screen, HEK293 cells, thallium flux; Potassium channel subfamily K member 9 (Homo sapiens), Q9NPC2; FluxOR thallium flux fluorescence; active compounds read low; B-score at 10 µM; hit rate 1.2% among 310,000;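 active means ratio B-score over 3 SD below the library mean, with starting fluorescence within 5 SD of its mean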;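 further: negative B-score means less thallium flux so channel inhibition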
KCNK3 block = human KCNK3 channel inhibitors, primary screen, CHO cells, FluxOR thallium flux, B-score | Potassium channel subfamily K member 3 (Homo sapiens), O14649 | FluxOR fluorescence; active compounds read low | B-score at 10 µM | hit rate 0.84% among 340,000 | AID 602410, 2012;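 active means B-score under library mean minus 4 SD, starting fluorescence ratio at most library mean plus 5 SD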;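 further: more negative B-score means stronger inhibition of thallium flux through KCNK3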
KCNQ1 act = potentiators or activators of KCNQ1 channel, primary screen, cell-based, thallium flux, high-throughput. Potassium voltage-gated channel subfamily KQT member 1 (Homo sapiens), P51787. CHO-K1 KCNQ1, thallium flux FluxOR fluorescence; active compounds read high. B-score at 10 µM. hit rate 0.35% among 310,000;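 active means fluorescence ratio B-score, a plate-corrected score, at least three library SD, with initial intensity B-score within 5 SD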
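assay system = KCNQ1-transfected CHO-K1 cells | medium = assay buffer with matched DMSO | probe or stimulus = depolarizing K+/Tl+ stimulus, K2SO4 and Tl2SO4 each 12.5 mM in 5x stock | dosing = single dose | incubation = dye 90 min, compound 20 min, room temperature | detection = kinetic FluxOR fluorescence, 10 s baseline plus 110 s post-stimulus | evaluation = ratio B score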
hERG rescue = hERG rescue from dofetilide block, primary screen, cell-based, CHO-hERG, FluxOR thallium flux, dofetilide IC70; activation (rescue from dofetilide block), less the hit threshold, % at 10 µM; hit rate 0.51% among 310,000; dofetilide IC70 present; AID 1511, 2009; Voltage-gated inwardly rectifying potassium channel KCNH2 (Homo sapiens), Q12809;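 active means activation above the mean of controls blocked by dofetilide plus 5 SD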;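 further: thallium influx through hERG after potassium depolarization seen as dye fluorescence rise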
KCNQ1 inh = inhibitors of human KCNQ1 channel, primary screen, cell-based, thallium flux, high-throughput; AID 2642, 2010; hit rate 1.3% among 310,000; CHO-K1 KCNQ1, FluxOR thallium flux fluorescence; active compounds read high; Potassium voltage-gated channel subfamily KQT member 1 (Homo sapiens), P51787; B-score at 10 µM;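 active means compounds whose thallium flux B-score, printed positive for inhibition, exceeds three library SD while starting fluorescence stays within three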;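 further: channel opened by potassium depolarization with thallium stimulus after 20 min compound exposure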
KCNK3 inh conf = retest of human KCNK3 channel inhibitors, confirmation, CHO cells, FluxOR thallium flux, triplicate; FluxOR fluorescence; 0% buffer, 100% carvedilol maximal block; shares compounds with KCNK3 block; hit rate 99% among 2,400; AID 651638, 2012; ratio percent of control, % at 10 µM;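 active means ratio percent of control, averaged over triplicates, above buffer control mean plus 5 SD, cut at about 64% in these data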;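 further: ratio is the fluorescence rise from min to max over baseline after thallium stimulus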
KCNK3 noninduced = thallium flux inhibition in non-induced cells, primary screen, counter-screen for KCNK3 inhibitor project, cell-based, non-induced KCNK3 line, FluxOR thallium, triplicate; AID 651747, 2012; thallium flux ratio (lower = more inhibition) at 10 µM; shares compounds with KCNK3 block; non-induced KCNK3 parental cells; active compounds read low; hit rate 40% among 2,400;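 active means thallium flux ratio, averaged over three wells, more than 5 SD below the buffer control mean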;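 further: host cells are CHO cells without KCNK3 induction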
Hits are given with their value.

`COc1ccccc1NC(=O)CN1CCN(c2ccccc2)CC1` gave Kir21 inh inactive, KCNK9 inh inactive, KCNK3 block inactive, KCNQ1 act inactive, hERG rescue inactive and KCNQ1 inh inactive.
For CCOC(=O)/C(C#N)=C/c1cc2ccccc2nc1N1CCCCC1 the results were Kir21 inh inactive, KCNK9 inh -7.3, KCNK3 block -9.5, KCNQ1 act inactive, hERG rescue inactive, KCNQ1 inh 12, KCNK3 inh conf inactive and KCNK3 noninduced inactive.
`COc1ccc(C2Nc3ccccc3C(=O)N2c2ccc(C)cc2)cc1Cn1cc([N+](=O)[O-])cn1` (stereo not given) gave Kir21 inh inactive, KCNK9 inh inactive, KCNK3 block -8.8, KCNQ1 act inactive, hERG rescue inactive, KCNQ1 inh inactive, KCNK3 inh conf 105 and KCNK3 noninduced inactive.
For COc1ccccc1N1N=C(C(=O)c2ccccc2)C2C(=O)N(c3ccc(Br)cc3)C(=O)C21 (stereo not given) the results were Kir21 inh inactive, KCNK9 inh inactive, KCNK3 block inactive, KCNQ1 act inactive, hERG rescue inactive and KCNQ1 inh inactive.
`CCOc1ccc(C2C(C#N)=C(N)SC(N)=C2C#N)cc1OCC` gave Kir21 inh inactive, KCNK9 inh inactive, KCNK3 block -11.8, KCNQ1 act inactive, hERG rescue inactive, KCNQ1 inh inactive, KCNK3 inh conf 108.3 and KCNK3 noninduced 0.154.
CCc1nnc(NC(=O)C2Cc3ccccc3CN2S(=O)(=O)CC)s1 (stereo not given) was read as Kir21 inh inactive, KCNK9 inh inactive, KCNK3 block inactive, KCNQ1 act inactive, hERG rescue inactive and KCNQ1 inh inactive.
`CSCC[C@H](NC(=O)c1ccc(Cl)c(S(=O)(=O)N2CCCC2)c1)c1nc2ccccc2[nH]1` gave Kir21 inh inactive, KCNK9 inh inactive, KCNK3 block -11, KCNQ1 act inactive, hERG rescue inactive, KCNQ1 inh inactive, KCNK3 inh conf 107 and KCNK3 noninduced inactive.
`Cc1cc2c(=O)n(Cc3ccco3)c(SCC(=O)c3ccc(Cl)s3)nc2s1` gave Kir21 inh inactive, KCNK9 inh -6.7, KCNK3 block -9.7, KCNQ1 act inactive, hERG rescue inactive, KCNQ1 inh inactive, KCNK3 inh conf 108 and KCNK3 noninduced inactive.
For CN(CCOc1ccc(Cl)cc1)C(=O)c1cc(-c2ccco2)nc2ccccc12 the results were Kir21 inh inactive, KCNK9 inh inactive, KCNK3 block -10, KCNQ1 act inactive, hERG rescue inactive, KCNQ1 inh inactive, KCNK3 inh conf 117 and KCNK3 noninduced 0.13.
O=C(Nc1ccc2nc(SCc3ccc(Cl)cc3)sc2c1)c1ccccc1C(=O)N1CCOCC1 was read as Kir21 inh inactive, KCNK9 inh inactive, KCNK3 block -8.7, KCNQ1 act inactive, hERG rescue inactive, KCNQ1 inh 6, KCNK3 inh conf 97 and KCNK3 noninduced inactive.
Screening CCCNC(=O)C(Cc1ccc(F)cc1)NC(=O)c1ccccc1 (stereo not given) returned KCNK3 block inactive.
For CC(C)(NS(=O)(=O)OCC(Cl)(Cl)Cl)c1ccccc1 the results were Kir21 inh inactive, KCNK9 inh inactive, KCNK3 block inactive, KCNQ1 act inactive, hERG rescue inactive and KCNQ1 inh inactive.
For Cc1ccc(-c2nc3c(c(=O)c4ccccc4n3C)c(=O)n2-c2ccc(F)cc2)cc1 the results were Kir21 inh inactive, KCNK9 inh inactive, KCNK3 block inactive, KCNQ1 act inactive, hERG rescue inactive and KCNQ1 inh inactive.
O=C(Nc1cccc(-n2cnnn2)c1)c1cccs1 was read as Kir21 inh inactive, KCNK9 inh inactive, KCNK3 block -10, KCNQ1 act inactive, hERG rescue inactive, KCNQ1 inh inactive, KCNK3 inh conf 79 and KCNK3 noninduced inactive.

Assay outcomes: PubChem BioAssay, Johns Hopkins Ion Channel Center
